Source: ChEMBL document CHEMBL4196022, “Alkynyl-containing phenylthiazoles: Systemically active antibacterial agents effective against methicillin-resistant Staphylococcus aureus (MRSA)” (Eur J Med Chem, 2018)
Values after ≈ are worked out from the molar mass of the structure shown.

How the values were obtained:
[1] = test system: Staphylococcus aureus; experiment: Antibacterial activity against methicillin-resistant Staphylococcus aureus NRS119 after 20 hrs by broth microdilution assay; format: functional; conditions: NRS119, 20 h
Procedure, shortened: (§1)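 Broth microdilution per CLSI in cation-adjusted Mueller Hinton broth. Compounds serially diluted, in triplicate. Incubation at 37 °C for at least 20 hours. MIC taken as the lowest concentration with no visible bacterial growth.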

[2] = test system: Staphylococcus aureus; experiment: Potency index, ratio of vancomycin MIC to compound MIC for antibacterial activity against vancomycin-resistant Staphylococcus aureus VRS11a; format: functional
[3] = test system: Staphylococcus aureus; experiment: Bactericidal activity against methicillin-resistant Staphylococcus aureus NRS107 up to 18 hrs by broth microdilution assay; format: functional; conditions: NRS107, 18 h, read-out: MBC99.9
[4] = test system: Staphylococcus aureus; experiment: Bactericidal activity against methicillin resistant Staphylococcus aureus NRS123 (USA400) up to 18 hrs by broth microdilution assay; format: functional; conditions: read-out: MBC99.9
[5] = test system: Staphylococcus aureus; experiment: Ratio of MBC to MIC for vancomycin-resistant Staphylococcus aureus VRS10; format: functional
Procedure, shortened: (§2)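 MBC/MIC ratio. […] MBC by plating no-growth wells onto tryptic soy agar at 37 °C for at least 18 h; taken as the concentration giving 99.9% growth inhibition.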

[6] = test system: Staphylococcus aureus; experiment: Antibacterial activity against methicillin-resistant Staphylococcus aureus USA300 after 20 hrs by broth microdilution assay; format: functional; conditions: USA300, 20 h; procedure, shortened: as §1
[7] = test system: Staphylococcus aureus; experiment: Ratio of MBC to MIC for methicillin-resistant Staphylococcus aureus NRS107; format: functional; procedure, shortened: as §2
[8] = test system: Staphylococcus aureus; experiment: Potency index, ratio of vancomycin MIC to compound MIC for antibacterial activity against vancomycin-resistant Staphylococcus aureus VRS10; format: functional
[9] = test system: Staphylococcus aureus; experiment: Bactericidal activity against methicillin-resistant Staphylococcus aureus USA300 up to 18 hrs by broth microdilution assay; format: functional; conditions: USA300, 18 h, read-out: MBC99.9
[10] = test system: Staphylococcus aureus; experiment: Ratio of MBC to MIC for methicillin-resistant Staphylococcus aureus NRS119; format: functional; procedure, shortened: as §2
[11] = test system: Staphylococcus aureus; experiment: Ratio of MBC to MIC for vancomycin-resistant Staphylococcus aureus VRS11a; format: functional; procedure, shortened: as §2
[12] = test system: Staphylococcus aureus; experiment: Ratio of MBC to MIC for methicillin-resistant Staphylococcus aureus USA300; format: functional; procedure, shortened: as §2
[13] = test system: Staphylococcus aureus; experiment: Antibacterial activity against vancomycin-resistant Staphylococcus aureus VRS10 after 20 hrs by broth microdilution assay; format: functional; conditions: VRS10, 20 h; procedure, shortened: as §1
[14] = test system: Staphylococcus aureus; experiment: Bactericidal activity against methicillin resistant vancomycin-resistant Staphylococcus aureus VRS12 up to 18 hrs by broth microdilution assay; format: functional; conditions: VRS12, 18 h, read-out: MBC99.9
Procedure, shortened: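 MBC set up from the MIC plates. Aliquots from wells with no growth spotted onto tryptic soy agar and incubated at 37 °C for at least 18 hours. MBC taken as the lowest concentration giving 99.9% inhibition of bacterial growth.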

[15] = test system: Staphylococcus aureus; experiment: Potency index, ratio of vancomycin MIC to compound MIC for antibacterial activity against vancomycin-resistant Staphylococcus aureus VRS12; format: functional
[16] = test system: Staphylococcus aureus; experiment: Antibacterial activity against vancomycin-resistant Staphylococcus aureus VRS11a after 20 hrs by broth microdilution assay; format: functional; procedure, shortened: as §1
[17] = test system: Staphylococcus aureus; experiment: Ratio of MBC to MIC for methicillin-resistant Staphylococcus aureus NRS123 (USA400); format: functional; procedure, shortened: as §2
[18] = test system: Staphylococcus aureus; experiment: Antibacterial activity against vancomycin-resistant Staphylococcus aureus VRS12 after 20 hrs by broth microdilution assay; format: functional; conditions: VRS12, 20 h; procedure, shortened: as §1
[19] = test system: Staphylococcus aureus; experiment: Antibacterial activity against methicillin-resistant Staphylococcus aureus NRS107 after 20 hrs by broth microdilution assay; format: functional; conditions: NRS107, 20 h; procedure, shortened: as §1
[20] = test system: Staphylococcus aureus; experiment: Ratio of MBC to MIC for vancomycin-resistant Staphylococcus aureus VRS12; format: functional; procedure, shortened: as §2
[21] = test system: Staphylococcus aureus; experiment: Bactericidal activity against methicillin resistant vancomycin-resistant Staphylococcus aureus VRS10 up to 18 hrs by broth microdilution assay; format: functional; conditions: VRS10, 18 h, read-out: MBC99.9
[22] = test system: Staphylococcus aureus; experiment: Bactericidal activity against methicillin-resistant Staphylococcus aureus NRS119 up to 18 hrs by broth microdilution assay; format: functional; conditions: NRS119, 18 h, read-out: MBC99.9
[23] = test system: Staphylococcus aureus; experiment: Bactericidal activity against methicillin resistant vancomycin-resistant Staphylococcus aureus VRS11a up to 18 hrs by broth microdilution assay; format: functional; conditions: read-out: MBC99.9
[24] = test system: Staphylococcus aureus; experiment: Antibacterial activity against methicillin-resistant Staphylococcus aureus NRS123 (USA400) after 20 hrs by broth microdilution assay; format: functional; procedure, shortened: as §1
[25] = test system: HRT-18 cell line; experiment: Cytotoxicity against human HRT18 cells assessed as reduction in cell viability up to 32 ug/ml after 2 hrs by MTS assay; format: cell-based; conditions: hrt-18, 2 h
[26] = Selectivity index, ratio of toxic concentration for human HRT18 cells to MIC for methicillin-resistant Staphylococcus aureus; format: toxicity; conditions: read-out: Selectivity Index
[27] = test system: Mus musculus; experiment: Induction of inflammation in Balb/c mouse infected with methicillin-resistant Staphylococcus aureus USA300 assessed as redness around wounded skin area at 2% administered topically twice daily for 5 consecutive days measured 12 hrs post last dose relative to control; format: organism-based; conditions: in vivo, topical_or_ocular
Procedure, shortened: (§3)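 Female Balb/c mice, 8 weeks old, n=5 per group. Intradermal injection of 40 μL of 1.32×10^9 CFU/mL USA300; a wound formed by ~66 h. Treated topically with a 2% suspension in petroleum jelly twice daily for 5 days; the vehicle group served as control. Wounds excised 12 h after the last dose, homogenized in PBS and plated on mannitol salt agar; sites also observed for redness and swelling.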

[28] = test system: Mus musculus; experiment: Induction of inflammation in Balb/c mouse infected with methicillin-resistant Staphylococcus aureus USA300 assessed as swelling around wounded skin area at 2% administered topically twice daily for 5 consecutive days measured 12 hrs post last dose; format: organism-based; conditions: in vivo, topical_or_ocular; procedure, shortened: as §3
[29] = test system: Mus musculus; experiment: Toxicity in wounded skin area of Balb/c mouse infected with methicillin-resistant Staphylococcus aureus USA300 at 2% administered topically twice daily for 5 consecutive days measured 12 hrs post last dose; format: organism-based; conditions: in vivo, topical_or_ocular; procedure, shortened: as §3
[30] = test system: Staphylococcus aureus; experiment: Antibacterial activity against methicillin-resistant Staphylococcus aureus USA300 in Balb/c mouse skin infection model assessed as reduction in bacterial burden in wounded skin area at 2% administered topically twice daily for 5 consecutive days measured 12 hrs post last dose relative to control; format: functional; set-up: scale not given: the % may be the effect or the level left; procedure, shortened: as §3

Row | Compound | MIC [1] [µg/mL] | Ratio [2] | MBC [3] [µg/mL] | MBC [4] [µg/mL] | Ratio [5] | MIC [6] [µg/mL] | Ratio [7] | Ratio [8] | MBC [9] [µg/mL] | Ratio [12] | MIC [13] [µg/mL] | MBC [14] [µg/mL] | Ratio [15] | MIC [16] [µg/mL] | MIC [18] [µg/mL] | MIC [19] [µg/mL] | Ratio [20] | MBC [21] [µg/mL] | MBC [22] [µg/mL] | MBC [23] [µg/mL] | other results
1 | C/C(=N\NC(=N)N)c1sc(-c2ccc(C#CCC3CCCC3)cc2)nc1C | 4 (≈ 10.5 µM) | >100 | 4 (≈ 10.5 µM) | 2 (≈ 5.27 µM) | <=3 | 4 (≈ 10.5 µM) | <=3 | >100 | 4 (≈ 10.5 µM) | <=3 | 2 (≈ 5.27 µM) | 2 (≈ 5.27 µM) | >100 | 4 (≈ 10.5 µM) | 2 (≈ 5.27 µM) | 2 (≈ 5.27 µM) | <=3 | 4 (≈ 10.5 µM) | 4 (≈ 10.5 µM) | 4 (≈ 10.5 µM) | Ratio [10]: <=3; Ratio [11]: <=3; Ratio [17]: <=3; MIC [24]: 2 µg/mL (≈ 5.27 µM)
2 | C/C(=N\NC1=NCCN1)c1sc(-c2ccc(C#CC3CCCCC3)cc2)nc1C |  |  |  |  |  | 8 (≈ 19.7 µM) |  |  | 8 (≈ 19.7 µM) | <=3 |  |  |  |  |  |  |  |  |  |  | 
3 | CCCC#Cc1ccc(-c2nc(C)c(/C(C)=N/NC3=NCCN3)s2)cc1 |  |  |  |  |  | > 64 |  |  | > 64 | <=3 |  |  |  |  |  |  |  |  |  |  | 
4 | C/C(=N\NC(=N)N)c1sc(-c2ccc(C#CC(C)(C)C)cc2)nc1C | 2 (≈ 5.66 µM) | >100 | 4 (≈ 11.3 µM) | 16 (≈ 45.3 µM) | <=3 | 4 (≈ 11.3 µM) | <=3 | >100 | 4 (≈ 11.3 µM) | <=3 | 4 (≈ 11.3 µM) | 4 (≈ 11.3 µM) | 4 | 2 (≈ 5.66 µM) | 4 (≈ 11.3 µM) | 2 (≈ 5.66 µM) | <=3 | 4 (≈ 11.3 µM) | 2 (≈ 5.66 µM) | 8 (≈ 22.6 µM) | Ratio [10]: <=3; Ratio ([11]; read-out: Ratio): 4; Activity [25]: Non-Toxic; Ratio ([17]; read-out: Ratio): 4; selectivity ratio [26]: 7 to 31; MIC [24]: 4 µg/mL (≈ 11.3 µM)
5 | CC(=O)O[C@H]1C[C@@]2(C)[C@@H](C[C@@H](O)[C@H]3[C@@]4(C)CC[C@@H](O)[C@@H](C)[C@@H]4CC[C@@]32C)/C1=C(\CCC=C(C)C)C(=O)O [FUSIDIC ACID] |  |  |  |  |  |  |  |  |  |  |  |  |  |  |  |  |  |  |  |  | Activity [27]: Non-Toxic; Activity [28]: Non-Toxic; Activity [29]: Non-Toxic; Activity [30]: 78%
6 | C/C(=N\NC1=NCCN1)c1sc(-c2ccc(C#CCC3CCCC3)cc2)nc1C |  |  |  |  |  | 8 (≈ 19.7 µM) |  |  | 32 (≈ 78.9 µM) | <=3 |  |  |  |  |  |  |  |  |  |  | 
7 | C/C(=N\NC1=NCCN1)c1sc(-c2ccc(C#Cc3ccccc3)cc2)nc1C |  |  |  |  |  | 8 (≈ 20 µM) |  |  | 16 (≈ 40 µM) | <=3 |  |  |  |  |  |  |  |  |  |  | 
8 | CCCCCCC#Cc1ccc(-c2nc(C)c(/C(C)=N/NC(=N)N)s2)cc1 | 1 (≈ 2.62 µM) | >100 | 8 (≈ 21 µM) | 4 (≈ 10.5 µM) | <=3 | 4 (≈ 10.5 µM) | <=3 | >100 | 8 (≈ 21 µM) | <=3 | 2 (≈ 5.24 µM) | 4 (≈ 10.5 µM) | 8 | 0.5 (≈ 1.31 µM) | 2 (≈ 5.24 µM) | 4 (≈ 10.5 µM) | <=3 | 4 (≈ 10.5 µM) | 4 (≈ 10.5 µM) | 2 (≈ 5.24 µM) | Ratio ([10]; read-out: Ratio): 4; Ratio ([11]; read-out: Ratio): 4; Activity [25]: Non-Toxic; Ratio [17]: <=3; selectivity ratio [26]: 7 to 31; MIC [24]: 4 µg/mL (≈ 10.5 µM)
